Laboratory results as given in ChEMBL document CHEMBL4513216, “Probing the Open Global Health Chemical Diversity Library for Multistage-Active Starting Points for Next-Generation Antimalarials” (ACS Infect Dis, 2020).

Test: Toxicity liver stage against HepG2, at 10uM
Type: cell-based
Parameters: test concentration 10 uM, cell line HepG2-A16-CD81EGFP
Details: human, HepG2-A16-CD81EGFP cells; read-out: INHIBITION
How it was run: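 Uninfected HepG2-A16-CD81EGFP cells, 3 × 10^3 per well, 1536-well, plated on prespotted compound at 10 μM final, parasite-free screening media added to match infected plates; puromycin 10 μM positive, DMSO 0.5% negative; run in parallel with 48 h PbLuc assay at 37 °C, 5% CO2; viability by CellTiter-Glo luminescence, normalized to controls.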

| Compound | cytotoxicity at 10 µM [%] |
| --- | --- |
| Oc1ccccc1N1CCN(c2ncnc3sc4c(c23)CCNC4)CC1 | 4.36 |
| CN(C)c1nccc(NC(=O)c2ccncc2)n1 | -4.33 |
| Cc1cnn(CCNCc2ccc(S(C)(=O)=O)cc2)c1 | 7.55 |
| CCc1ncc2c(n1)CN(Cc1nc(-c3ccsc3)oc1C)CC2 | -8.6 |
| COc1ccccc1N1CCN(C(=O)CCn2ccnc2C)CC1(C)C | -26.7 |
| Cc1cc(CN2CCN(C(=O)NCc3ccoc3)CC2)no1 | -22.5 |
| CCc1n[nH]c(C2CN(C(=O)c3ccc(Cl)cn3)CCO2)n1 (stereo unspecified) | -18.3 |
| O=C1CC[C@H]2[C@H](CCN2c2ncc(F)cn2)N1c1cccnc1 | 0.864 |
| N#Cc1cc(N2CCC(CS(N)(=O)=O)CC2)c2ccccc2n1 | -11.4 |
| CCOC1CCN(C(=O)c2cnn(-c3ccccc3Cl)c2)CC1 | -9.78 |
| CC(C)C(=O)Nc1cccc(C(=O)Nc2ccccn2)c1 | -2.37 |
| O=C(NCc1ccco1)[C@H]1C[C@H]2OCC[C@H]2N(S(=O)(=O)C2CC2)C1 | -1.48 |
| CCc1ncc(C(=O)NCCN(C)S(C)(=O)=O)cn1 | 4.03 |
| Cc1cnn(CC(C)NCc2ccc(S(C)(=O)=O)cc2)c1 (stereo unspecified) | 4.62 |
| CS(=O)(=O)c1ccc(-c2cc(C3CC3)c(C#N)c(N)n2)cc1 | -8.11 |
| CCC(CC)NC(=O)c1cncc(Br)c1 | -0.211 |
| CC(C)N1CCCCC1c1nc(N(C)C)ncc1I (stereo unspecified) | -3 |
| O=C(O)c1cc(S(=O)(=O)Nc2cccc3c2OCCO3)ccc1F | 12.3 |
| COc1ccc(OC)c(CN2CCc3nc4ccsc4c(=O)n3CC2)c1 | 43.5 |
| CCCS(=O)(=O)CC(=O)N1CCCC1c1noc(C2CC2)n1 (stereo unspecified) | 3.34 |
| Cc1cc(C)n(CC2CCCN2C(=O)Cc2c(C)noc2C)n1 (stereo unspecified) | -4.05 |
| CCC(CC)NC(=O)c1ccc2c(c1)C(c1nc[nH]n1)CN2S(C)(=O)=O (stereo unspecified) | -138 |
| CC(C)C(C)N(C)C(=O)COc1ccccc1C#N (stereo unspecified) | -3.28 |

| Compound | cytotoxicity at 10 µM [%] |
| --- | --- |
| CN(C)CCNC(=O)c1cc(-c2cnc(N(C)C)nc2)cn1CC1CC1 | -5.81 |
| Fc1ccc(NCc2nnsc2Cl)c(OC(F)F)c1 | 0.811 |
| c1nc(N2CCOCC2)nc2c1COCC21CCN(CC2CC2)C1 (stereo unspecified) | 9.69 |
| CC(C)n1[nH]c(=O)c2c1NC(=O)CC2c1cccc(O)c1 (stereo unspecified) | 10.6 |
| Cc1n[nH]c(C2CN(CCCOc3ccc(F)cc3)CCO2)n1 (stereo unspecified) | -5.76 |
| c1cnc(Nc2cncc(C3CCCN(c4cnccn4)C3)n2)nc1 (stereo unspecified) | -8.74 |
| CC(C)Nc1ncnc2c1CCN(c1cc(C(F)(F)F)ncn1)CC2 | 6.07 |
| Cc1cncc(Oc2ccc(CN)cc2)n1 | 9.81 |
| c1cnn(CC2CCN(c3nc(C4CC4)nc4c3CCNCC4)CC2)c1 | -2.84 |
| COc1c(CNCc2ccc(CN(C)C)cc2)c(C(C)C)nn1C | -11.2 |
| CCOC(=O)N1CC2(CCNCC2)c2cc(Cl)ccc21 | -0.449 |
| COC(=O)c1sc(NCc2ccc(N3CCC(O)CC3)c(F)c2)nc1Cl | 44.5 |
| O=C(O)CSC1CCc2ccccc2NC1=O (stereo unspecified) | 1.13 |
| CN(C)CCN1CCCC12CCN(Cc1nccn1C)CC2 | -99.1 |
| COC(=O)CCNC(=O)c1cc(-c2ccc(OC)cc2)nn1C | 4.75 |
| CCn1ccnc1CN1CCOC(CNc2cccnn2)C1 (stereo unspecified) | 0.762 |
| Cc1noc(CN2CCN(C(=O)c3ccccn3)CC2)n1 | 1.35 |
| CCc1ccccc1Nc1noc2c1CN(C(=O)CCOC)CC2 | -16.6 |
| Cc1ccsc1CN(C)c1nc2c(cnn2C(C)(C)C)c(=O)[nH]1 | 33.3 |
| CC(=O)NCCCSC1CCCN(c2ccccc2Cl)C1=O (stereo unspecified) | -0.5 |
| CNC(=O)[C@@H]1C[C@@H](NC(=O)CCCc2cccs2)CN1C1CCOCC1 | -0.828 |
| CCc1nnc2n1CCN(C(C(=O)N(CC)CC)c1ccccc1)C2 (stereo unspecified) | -0.77 |
| OC(CNCc1ccccc1C(F)(F)F)c1ccccc1 (stereo unspecified) | -4.63 |

| Compound | cytotoxicity at 10 µM [%] |
| --- | --- |
| CC(=O)N(Cc1ncc(C)o1)C1CCN(CCc2cnn(C)c2)C1 (stereo unspecified) | 0.742 |
| CS(=O)(=O)N1CC[C@@H]2OC(COCC(=O)N3CCCC3)CC[C@@H]21 (stereo partly specified) | 1.56 |
| CCc1nc(C2CCCN2C(=O)CCc2cccs2)no1 (stereo unspecified) | -3.19 |
| O=C(Cn1cc(I)cn1)N1CCCCCC1 | 8.9 |
| O=C(NCC1(c2ccc(F)cc2)CCC1)N1CCC2(CCOCC2)C1 | 3.73 |
| COc1ccc(CNC(=O)c2ccoc2CN2CCNC(=O)C2)cc1 | 6.41 |
| COc1ncc(C2(O)CCN(Cc3cccc(F)c3F)CC2)c(OC)n1 | -8.33 |
| COc1c(C(=O)N2CCC(CSc3ccccc3)C2)c(C)nn1C (stereo unspecified) | 25.6 |
| Cc1cc(=O)n2ncnc2n1CC(O)c1ccccc1F (stereo unspecified) | -13.7 |
| CNC(=O)c1csc(-c2ccoc2)n1 | -5.64 |
| CC(C)(C)CC(=O)NC(C)(C(N)=O)c1cccc(Cl)c1 (stereo unspecified) | 11.5 |
| CN(C)c1cc(C2CCCN(C(=O)c3ccc(=O)[nH]n3)C2)ccn1 (stereo unspecified) | -9.04 |
| CC(C)NC(=O)[C@H]1C[C@@H]2[C@@H](C1)OCCN2CC1CC1 | -6.13 |
| CC(C)c1nccn1C1CCCN(C(=O)c2ccc3[nH]nnc3c2)C1 (stereo unspecified) | 1.9 |
| CCc1noc(C2CCCCN2C(=O)c2ccc(C)o2)n1 (stereo unspecified) | 14 |
| O=C(CCN1CCOCC1)NC(Cc1ccsc1)c1nccs1 (stereo unspecified) | 3.35 |
| CCc1nc2n(n1)CC(NCc1cc(OC)c3c(c1)OCCO3)CC2 (stereo unspecified) | -4.93 |
| Cc1cc(C(=O)N2CCN(c3nc4c(C)cccc4s3)CC2)no1 | 12.1 |
| Cc1c(C(=O)O)sc2nc(C(F)(F)F)ccc12 | 1.5 |
| Cc1ccc(CNc2cc3[nH]c(O)nc3cc2C)cc1 | 22.2 |
| CCCNC(=O)c1cc2c(c3ccccc3n2C)n1C(=O)N(C)C | 0.539 |
| Cc1cccc(OCCC(=O)NC(C)c2nnc3n2CCC3)c1 (stereo unspecified) | -12.8 |
| COc1cccc(Nc2nc(N3CCCC3)nc3c2CNCC3)c1 | -6.41 |

| Compound | cytotoxicity at 10 µM [%] |
| --- | --- |
| Cn1nc(COc2cccnc2)c2c1CCN(c1cnccn1)C2 | 1.34 |
| COc1cc(CCC(=O)N2CCC(c3cncc(C)n3)CC2)on1 | 4.46 |
| CNC(=O)NC(=O)CN(CC(C)O)c1ccccc1 (stereo unspecified) | 10.9 |
| CCC(NC(=O)c1cnc(N(C)C)nc1C)c1ccncc1 (stereo unspecified) | -2.9 |
| CCn1c(N)nc2cc(C(=O)NCc3ccccc3Cl)cnc21 | -14.1 |
| O=C(CSc1nnc(N2CCOCC2)s1)NCc1cccs1 | 1.66 |
| Cc1ncsc1CCNC(=O)Cn1nc(C)n(Cc2ccccc2)c1=O | 7.48 |
| Cc1cc(NC(=O)NCCCSc2nncn2C)no1 | 0.0537 |
| Cc1ccsc1[C@@H]1CCN(C(=O)CCC(=O)N2CCCCCC2)C[C@H]1O | -1.72 |
| CC(C)NC(=O)[C@@]12CCO[C@@H]1CCN(Cc1ccc3c(c1)OCO3)C2 | -1.34 |
| Cc1cccc(CN2CC[C@H]3C[C@@H](C)O[C@@H]3C2)n1 | -65.5 |
| CCC(=O)N1CCN(C)C(=O)C(Cc2ccccc2-c2cccs2)C1 (stereo unspecified) | 4.89 |
| CCc1cc(CN2C[C@@H]3CC[C@H]2CN(C2Cc4ccccc4C2)C3)on1 | 0.998 |
| O=C(NCCC(=O)N1CCCC1)c1cccnc1 | 11 |
| CCCN1C(=O)C2(CCCCC2)NC1c1c[nH]nc1-c1cccnc1 (stereo unspecified) | 4.59 |
| CCc1nn(C)c2[nH]nc(NC(=O)c3cccnc3NC(C)C)c12 | 3.07 |
| CC(=O)NCC(=O)N(CCN1CCOCC1)Cc1ccco1 | -9.04 |
| Cc1cc(CN2CCC(CNC(=O)c3ccc(O)c(Cl)c3)C2)[nH]n1 (stereo unspecified) | 13.3 |
| CC(=O)N1CCC(C(=O)NC(C)c2cccc(OC(F)F)c2)CC1 (stereo unspecified) | -8.2 |
| COCCOC(=O)N1CCn2nc(CN(C)Cc3nccs3)cc2C1 | 1.32 |
| Cn1cnnc1C1CCN(C(=O)c2cc3c(s2)CCCC3)CC1 | -19 |
| CN(Cc1ccno1)C(=O)c1cccc(CC2CCNCC2)c1 | -15.9 |
| O=C(CN1CCCCC1Cn1cccn1)NC1CCOCC1 (stereo unspecified) | 4.08 |

| Compound | cytotoxicity at 10 µM [%] |
| --- | --- |
| CCc1csc(C2CCCN(C(=O)c3c[nH]c(C)n3)C2)n1 (stereo unspecified) | -9.03 |
| CC(=O)N[C@@H]1CN(Cc2ccccc2-n2cccn2)C[C@H]1C(C)C | 8.67 |
| O=C(NCCc1ccccc1)C1CCCN(c2ccc3nncn3n2)C1 (stereo unspecified) | 25.9 |
| CCC(CC)Cn1ncc(N2CCOCC2)cc1=O | -3.46 |
| CC(C)(C)CNCC1(O)CCCN(Cc2ccccc2F)C1=O (stereo unspecified) | 9.04 |
| O=C(c1ccno1)N1CC[C@@H]2CN(C3CCOCC3)CCO[C@@H]2C1 | -102 |
| CC(C)c1nc(Cn2cncn2)n(-c2ccccn2)n1 | -1.03 |
| CN(C)S(=O)(=O)N1C[C@@H](Oc2ccccn2)[C@H]2OCCC[C@H]21 | 1.16 |
| N#Cc1cc(N2CCC(CS(N)(=O)=O)CC2)nc2ccccc12 | -6.03 |
| Cc1cc(CC(=O)N2CCN(CC3CC3)[C@@H]3CS(=O)(=O)C[C@@H]32)ccc1F | 5.17 |
| CN1CCC(c2n[nH]c(=O)n2-c2cccc(Cl)c2)CC1 | 33.9 |
| Cc1c(C)n2c(SCC(=O)N3CCCC3)nnc2[nH]c1=O | 2.4 |
| CC(C)c1noc(C(C)N2CCN(Cc3nc4ccccc4[nH]3)CC2)n1 (stereo unspecified) | -2.16 |
| CCc1cc(N2CCCNCC2)n2nc(C)c(C)c2n1 | 4.46 |
| O=S(=O)(C1CC1)N1CC[C@H](OCC2CC2)[C@@H]1Cc1cccnc1 | 8.13 |
| CCOCC1c2c(cnn2C)CCN1C(=O)c1ccncn1 (stereo unspecified) | -141 |
| CCN(C(=O)c1ccc(-n2ncc(C#N)c2N)cc1)C1CCCC1 | -13 |
| CC(C)c1ncc(CN2C[C@@H](CN3CCCCC3)[C@@H](CO)C2)cn1 | -10.2 |
| CN1CCCC1c1ccc(C(=O)Nc2c3c(nn2C)CCC3)s1 (stereo unspecified) | -7.3 |
